Experimental data as given in ChEMBL document CHEMBL1131376, “Steroidal and nonsteroidal sulfamates as potent inhibitors of steroid sulfatase” (J Med Chem, 1998).

Columns and labels:
[1] = target: T1, Steryl-sulfatase (Homo sapiens) (UniProt P08842); experiment: In vitro inhibition of Estrone Sulfatase in placental microsomes at a concentration of 100 uM.; details: Placenta
T1 sequence (whole entry): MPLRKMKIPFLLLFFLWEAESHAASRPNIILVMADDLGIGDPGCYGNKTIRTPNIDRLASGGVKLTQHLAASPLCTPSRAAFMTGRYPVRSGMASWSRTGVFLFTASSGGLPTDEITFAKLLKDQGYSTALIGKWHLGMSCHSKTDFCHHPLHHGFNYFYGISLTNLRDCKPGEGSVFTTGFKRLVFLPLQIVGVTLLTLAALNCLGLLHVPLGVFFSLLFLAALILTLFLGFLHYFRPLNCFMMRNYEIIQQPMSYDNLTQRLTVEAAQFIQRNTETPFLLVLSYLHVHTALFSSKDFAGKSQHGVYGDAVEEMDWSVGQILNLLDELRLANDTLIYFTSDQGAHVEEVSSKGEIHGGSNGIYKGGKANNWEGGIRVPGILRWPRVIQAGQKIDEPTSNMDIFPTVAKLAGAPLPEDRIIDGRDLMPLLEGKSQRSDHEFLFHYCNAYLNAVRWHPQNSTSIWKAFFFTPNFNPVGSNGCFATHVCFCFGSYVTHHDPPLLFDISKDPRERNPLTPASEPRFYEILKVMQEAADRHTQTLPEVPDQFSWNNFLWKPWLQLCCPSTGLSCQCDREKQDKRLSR
In short: (§1)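 Placental microsomes (100 000 g pellet; 125 µg protein/mL) incubated 30 min with [³H]estrone sulfate (4 × 10⁵ dpm) brought to 20 µM with unlabelled substrate, with or without inhibitor. Product extracted into toluene, with [4-¹⁴C]estrone to correct for procedural losses. % inhibition given as mean ± s.d. of triplicates.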

[2] = target: T1, Steryl-sulfatase (Homo sapiens); experiment: In vitro inhibition of Estrone Sulfatase in intact MCF-7 breast cancer cells at a concentration of 10 uM.; format: cell-based; details: MCF7
[3] = target: T1, Steryl-sulfatase (Homo sapiens); experiment: In vitro inhibition of Estrone Sulfatase in placental microsomes at a concentration of 10 uM.; details: Placenta
[4] = target: T1, Steryl-sulfatase (Homo sapiens); experiment: In vitro inhibition of Estrone Sulfatase in intact MCF-7 breast cancer cells at a concentration of 1.0 uM.; format: cell-based; details: MCF7
[5] = target: T1, Steryl-sulfatase (Homo sapiens); experiment: In vitro inhibition of Estrone Sulfatase in placental microsomes at a concentration of 50 uM.; details: Placenta; in short: as §1
[6] = target: T1, Steryl-sulfatase (Homo sapiens); experiment: In vitro inhibition of Estrone Sulfatase in intact MCF-7 breast cancer cells at a concentration of 0.1 uM.; format: cell-based; details: MCF7

Row | SMILES | inhibition [1] | inhibition [2] | inhibition [3] | inhibition [4] | inhibition [5] | inhibition [6]
1 | NS(=O)(=O)Oc1ccc2ccc(=O)oc2c1 | 94.4% | 90.4% | 78.2% | 66% | 91.9% | 23.9%
2 | Cc1c(C)c2ccc(OS(N)(=O)=O)c(C)c2oc1=O | 12.5% | 75.1% | 17.4% | 46.4% | 11.5% | 9.3%
3 | NS(=O)(=O)Oc1ccc2c(c1)C(=O)CC2 | < 10% | 99% | < 10% | 91% | < 10% | 33%
4 | Cc1cc(=O)oc2cc(OS(N)(=O)=O)ccc12 | 99% |  |  | 85.6% | 97.8% | 42.9%
5 | NS(=O)(=O)Oc1ccc2c(c1)OC(=O)CC2 | 34.4% | 28.5% | < 10% | 30.2% | 15% | 12%
6 | Cc1cc(=O)oc2cc(O)c(OS(N)(=O)=O)cc12 | < 10% | < 10% | < 10% | < 10% | < 10% | < 10%
7 | NS(=O)(=O)Oc1ccc2c(c1)C(=O)CCC2 | 27% | 93.5% | 12.3% | 47.8% | 16.5% | 10.4%
8 | NS(=O)(=O)Oc1ccc2c(C(F)(F)F)cc(=O)oc2c1 | 96.3% | 71.5% | 79.4% | 28.3% | 94.3% | 9.9%
9 | CC1CC(=O)Oc2cc(OS(N)(=O)=O)ccc21 (centres undefined) | 82.1% | 32.3% | 53.4% | < 10% | 70.6% | < 10%
10 | NS(=O)(=O)Oc1ccc2c(c1)CCCC2=O | 56.1% | 78.1% | 16.1% | 11.7% | 54.3% | < 10%
11 | Cc1c(C)c2ccc(OS(N)(=O)=O)cc2oc1=O | 99.2% |  | 96.9% |  | 98.8% | 
12 | NS(=O)(=O)Oc1cccc2c1CCC2=O | < 10% | 74.1% | < 10% | 15.5% | < 10% | < 10%
13 | NS(=O)(=O)Oc1ccc2c(c1)OCC=C2 | 47.2% | 99.3% | 19.9% | 68.2% | 36.9% | 11.4%
14 | Cc1cc(=O)oc2ccc(OS(N)(=O)=O)cc12 | < 10% | 39.1% | < 10% | 17.4% | < 10% | < 10%
15 | NS(=O)(=O)Oc1ccc2c(c1)CCC2=O | 50.3% | 71.3% | 19.6% | 22.6% | 37.7% | 13.5%
16 | Cc1cc(=O)oc2cc(OS(N)(=O)=O)c(OS(N)(=O)=O)cc12 | < 10% | 31.2% | < 10% | < 10% | < 10% | < 10%
17 | NS(=O)(=O)Oc1ccc2c(c1)CCC=C2 | 34.5% | 76.2% | < 10% | 60.6% | 33.2% | 49%
18 | COc1cc2ccc(=O)oc2cc1OS(N)(=O)=O | 69.9% | 72.1% | < 10% | 34.1% | 42.9% | 33.8%
19 | NS(=O)(=O)Oc1ccc2c(c1)CCCC2 | 12.5% | 78.8% | < 10% | 56.7% | < 10% | 51.7%
